Assay results from ChEMBL document CHEMBL1123062, “Relationship between structure and antineoplastic activity of (arylsulfonyl)hydrazones of 4-pyridinecarboxaldehyde” (1985).

test system: P388; assay: Compound was evaluated for antitumor activity in mice bearing P388 leukemic cells, and average change in body weight from onset to the termination of therapy; format: functional, Mus musculus
In short: (§1)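 Ascitic Sarcoma 180 or P388 leukemia carried in CDF-1 mice; recipients transplanted from donors bearing 7-day tumors. Compound given once daily for six consecutive days from 24 h after implantation, over 50–200 mg/kg per day; hydrochloride salt solutions adjusted to pH 6.5–7.0. Mice weighed; % body-weight change onset to end of therapy taken as host toxicity; maximum effective daily dose reported from survival prolongation.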

Compound	Weight change
Cl.O=S(=O)(N/N=C/c1ccncc1)c1ccc(Cl)cc1	-5.4%
Cl.O=[N+]([O-])c1ccc(/C=N/NS(=O)(=O)c2ccccc2)cc1	-0.1%
Cl.O=[N+]([O-])c1ccc(S(=O)(=O)N/N=C/c2ccncc2)cc1	-7.5%
Cc1ccc(S(=O)(=O)N/N=C/c2ccncc2)cc1.Cl	-7.6%
CC(C)c1cc(C(C)C)c(S(=O)(=O)N/N=C/c2ccncc2)c(C(C)C)c1.Cl	-0.9%
CC(=O)Nc1ccc(S(=O)(=O)N/N=C/c2ccncc2)cc1.Cl	-3.1%

test system: P388; assay: Maximum effective daily dose required to inhibit the tumors of P388 leukemia; format: functional, Mus musculus; in short: as §1

Compound	Dose
Cl.O=S(=O)(N/N=C/c1ccncc1)c1ccc(Cl)cc1	200 mg/kg
Cc1cc(C)c(S(=O)(=O)N/N=C/c2ccc([N+](=O)[O-])cc2)c(C)c1.Cl	150 mg/kg
COc1ccc(S(=O)(=O)N/N=C/c2ccncc2)cc1OC.Cl	100 mg/kg
Cl.O=[N+]([O-])c1ccc(/C=N/NS(=O)(=O)c2ccccc2)cc1	150 mg/kg
Cl.O=[N+]([O-])c1ccc(S(=O)(=O)N/N=C/c2ccncc2)cc1	200 mg/kg
Cc1ccc(S(=O)(=O)N/N=C/c2ccncc2)cc1.Cl	150 mg/kg
CC(C)c1cc(C(C)C)c(S(=O)(=O)N/N=C/c2ccncc2)c(C(C)C)c1.Cl	200 mg/kg
CC(=O)Nc1ccc(S(=O)(=O)N/N=C/c2ccncc2)cc1.Cl	150 mg/kg

species: Mus musculus; assay: Ratio of average survival time of treated to control mice bearing P388 leukemia; format: functional
In short: (§2)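 In CDF-1 mice bearing ascitic P388 leukemia or Sarcoma 180 from 7-day donors, dosing ran once daily for six days from 24 h post-implant (range 50–200 mg/kg/day; HCl salts adjusted to pH 6.5–7.0). % T/C was the average survival time of treated over control animals × 100, reported at the maximum effective daily dose.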

Compound	T/C
Cl.O=S(=O)(N/N=C/c1ccncc1)c1ccc(Cl)cc1	112%
Cc1cc(C)c(S(=O)(=O)N/N=C/c2ccc([N+](=O)[O-])cc2)c(C)c1.Cl	121%
COc1ccc(S(=O)(=O)N/N=C/c2ccncc2)cc1OC.Cl	119%
Cl.O=[N+]([O-])c1ccc(/C=N/NS(=O)(=O)c2ccccc2)cc1	104%
Cl.O=[N+]([O-])c1ccc(S(=O)(=O)N/N=C/c2ccncc2)cc1	128%
Cc1ccc(S(=O)(=O)N/N=C/c2ccncc2)cc1.Cl	118%
CC(C)c1cc(C(C)C)c(S(=O)(=O)N/N=C/c2ccncc2)c(C(C)C)c1.Cl	123%
CC(=O)Nc1ccc(S(=O)(=O)N/N=C/c2ccncc2)cc1.Cl	121%

test system: not listed separately; assay: Compound was evaluated for antitumor activity in mice bearing sarcoma 180 ascites cells from average survival time; format: functional, Mus musculus
In short: (§3)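 Ascites forms of Sarcoma 180 or P388 leukemia carried in CDF-1 mice. Recipients were implanted from donors with 7-day tumor growth. Compound given once daily for six consecutive days starting 24 h after implantation, with a tested range of 50–200 mg/kg per day. Hydrochloride salt solutions were adjusted to pH 6.5–7.0. Survival time was averaged, days ± SE. Body weight was tracked as a toxicity indicator.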

Compound	Time
Cl.O=S(=O)(N/N=C/c1ccncc1)c1ccc(Cl)cc1	28.6 days
COc1ccc(S(=O)(=O)N/N=C/c2ccncc2)cc1OC.Cl	32.8 days
CC(=O)Nc1ccc(S(=O)(=O)N/N=C/c2ccncc2)cc1.Cl	34 days

species: Mus musculus; assay: Ratio of average survival time of treated to control mice bearing sarcoma 180 ascites cells; format: functional; in short: as §2

Compound	T/C
Cl.O=S(=O)(N/N=C/c1ccncc1)c1ccc(Cl)cc1	242%
Cc1cc(C)c(S(=O)(=O)N/N=C/c2ccc([N+](=O)[O-])cc2)c(C)c1.Cl	231%
COc1ccc(S(=O)(=O)N/N=C/c2ccncc2)cc1OC.Cl	278%
Cl.O=[N+]([O-])c1ccc(/C=N/NS(=O)(=O)c2ccccc2)cc1	182%
Cl.O=[N+]([O-])c1ccc(S(=O)(=O)N/N=C/c2ccncc2)cc1	328%
Cc1ccc(S(=O)(=O)N/N=C/c2ccncc2)cc1.Cl	249%
CC(C)c1cc(C(C)C)c(S(=O)(=O)N/N=C/c2ccncc2)c(C(C)C)c1.Cl	262%
CC(=O)Nc1ccc(S(=O)(=O)N/N=C/c2ccncc2)cc1.Cl	288%

test system: not listed separately; assay: Compound was evaluated for antitumor activity in mice (control group) bearing sarcoma 180 ascites cells from average survival time; format: functional, Mus musculus; in short: as §3

Compound	Time
Cl.O=S(=O)(N/N=C/c1ccncc1)c1ccc(Cl)cc1	11.8 days
COc1ccc(S(=O)(=O)N/N=C/c2ccncc2)cc1OC.Cl	11.8 days
CC(=O)Nc1ccc(S(=O)(=O)N/N=C/c2ccncc2)cc1.Cl	11.8 days

test system: P388; assay: Compound was evaluated for antitumor activity in mice bearing P388 leukemic cells, and average change in body weight from onset to the termination of drug therapy; format: functional, Mus musculus; in short: as §1

Compound	Weight change
COc1ccc(S(=O)(=O)N/N=C/c2ccncc2)cc1OC.Cl	-3%

test system: P388; assay: Compound was evaluated for antitumor activity in mice (control group) bearing P388 leukemic cells from average survival time; format: functional, Mus musculus; in short: as §3

Compound	Time
Cl.O=S(=O)(N/N=C/c1ccncc1)c1ccc(Cl)cc1	14.8 days
Cc1cc(C)c(S(=O)(=O)N/N=C/c2ccc([N+](=O)[O-])cc2)c(C)c1.Cl	14.2 days
COc1ccc(S(=O)(=O)N/N=C/c2ccncc2)cc1OC.Cl	14.8 days
CC(=O)Nc1ccc(S(=O)(=O)N/N=C/c2ccncc2)cc1.Cl	14.6 days

test system: P388; assay: Compound was evaluated for antitumor activity in mice bearing P388 leukemic cells and average survival time; format: functional, Mus musculus; in short: as §3

Compound	Time
Cl.O=[N+]([O-])c1ccc(/C=N/NS(=O)(=O)c2ccccc2)cc1	14.8 days
Cl.O=[N+]([O-])c1ccc(S(=O)(=O)N/N=C/c2ccncc2)cc1	17.6 days
Cc1ccc(S(=O)(=O)N/N=C/c2ccncc2)cc1.Cl	17.2 days
CC(C)c1cc(C(C)C)c(S(=O)(=O)N/N=C/c2ccncc2)c(C(C)C)c1.Cl	17 days

test system: P388; assay: Compound was evaluated for antitumor activity in mice bearing P388 leukemic cells from average survival time; format: functional, Mus musculus; in short: as §3

Compound	Time
Cl.O=S(=O)(N/N=C/c1ccncc1)c1ccc(Cl)cc1	16.6 days
Cc1cc(C)c(S(=O)(=O)N/N=C/c2ccc([N+](=O)[O-])cc2)c(C)c1.Cl	17.2 days
COc1ccc(S(=O)(=O)N/N=C/c2ccncc2)cc1OC.Cl	17.6 days
CC(=O)Nc1ccc(S(=O)(=O)N/N=C/c2ccncc2)cc1.Cl	17.6 days

test system: not listed separately; assay: Compound was evaluated for antitumor activity in mice bearing sarcoma 180 ascites cells and average survival time; format: functional, Mus musculus; in short: as §3

Compound	Time
Cc1cc(C)c(S(=O)(=O)N/N=C/c2ccc([N+](=O)[O-])cc2)c(C)c1.Cl	26.4 days
Cl.O=[N+]([O-])c1ccc(/C=N/NS(=O)(=O)c2ccccc2)cc1	20.8 days
Cl.O=[N+]([O-])c1ccc(S(=O)(=O)N/N=C/c2ccncc2)cc1	37.4 days
Cc1ccc(S(=O)(=O)N/N=C/c2ccncc2)cc1.Cl	36.4 days
CC(C)c1cc(C(C)C)c(S(=O)(=O)N/N=C/c2ccncc2)c(C(C)C)c1.Cl	31 days

test system: P388; assay: Compound was evaluated for antitumor activity in mice (control group) bearing P388 leukemic cells and average survival time; format: functional, Mus musculus; in short: as §3

Compound	Time
Cl.O=[N+]([O-])c1ccc(/C=N/NS(=O)(=O)c2ccccc2)cc1	14.2 days
Cl.O=[N+]([O-])c1ccc(S(=O)(=O)N/N=C/c2ccncc2)cc1	13.8 days
Cc1ccc(S(=O)(=O)N/N=C/c2ccncc2)cc1.Cl	14.6 days
CC(C)c1cc(C(C)C)c(S(=O)(=O)N/N=C/c2ccncc2)c(C(C)C)c1.Cl	13.8 days

species: Mus musculus; assay: Average change in body weight from onset to the termination of drug therapy in mice bearing sarcoma 180 ascites cells; format: functional; in short: as §1

Compound	Weight change
Cl.O=S(=O)(N/N=C/c1ccncc1)c1ccc(Cl)cc1	-5.4%
Cc1cc(C)c(S(=O)(=O)N/N=C/c2ccc([N+](=O)[O-])cc2)c(C)c1.Cl	-10.2%
COc1ccc(S(=O)(=O)N/N=C/c2ccncc2)cc1OC.Cl	-9.1%
Cl.O=[N+]([O-])c1ccc(/C=N/NS(=O)(=O)c2ccccc2)cc1	-12.1%
Cl.O=[N+]([O-])c1ccc(S(=O)(=O)N/N=C/c2ccncc2)cc1	-8.1%
Cc1ccc(S(=O)(=O)N/N=C/c2ccncc2)cc1.Cl	-14.5%
CC(C)c1cc(C(C)C)c(S(=O)(=O)N/N=C/c2ccncc2)c(C(C)C)c1.Cl	-3.1%
CC(=O)Nc1ccc(S(=O)(=O)N/N=C/c2ccncc2)cc1.Cl	-5.2%

test system: not listed separately; assay: Compound was evaluated for antitumor activity in mice (control group) bearing sarcoma 180 ascites cells and average survival time; format: functional, Mus musculus; in short: as §3

Compound	Time
Cc1cc(C)c(S(=O)(=O)N/N=C/c2ccc([N+](=O)[O-])cc2)c(C)c1.Cl	11.4 days
Cl.O=[N+]([O-])c1ccc(/C=N/NS(=O)(=O)c2ccccc2)cc1	11.4 days
Cl.O=[N+]([O-])c1ccc(S(=O)(=O)N/N=C/c2ccncc2)cc1	11.4 days
Cc1ccc(S(=O)(=O)N/N=C/c2ccncc2)cc1.Cl	14.6 days
CC(C)c1cc(C(C)C)c(S(=O)(=O)N/N=C/c2ccncc2)c(C(C)C)c1.Cl	11.8 days

test system: not listed separately; assay: Maximum effective daily dose required to inhibit the tumors of sarcoma 180 ascites cells; format: functional, Mus musculus; in short: as §1

Compound	Dose
Cl.O=S(=O)(N/N=C/c1ccncc1)c1ccc(Cl)cc1	150 mg/kg
Cc1cc(C)c(S(=O)(=O)N/N=C/c2ccc([N+](=O)[O-])cc2)c(C)c1.Cl	100 mg/kg
COc1ccc(S(=O)(=O)N/N=C/c2ccncc2)cc1OC.Cl	200 mg/kg
Cl.O=[N+]([O-])c1ccc(/C=N/NS(=O)(=O)c2ccccc2)cc1	150 mg/kg
Cl.O=[N+]([O-])c1ccc(S(=O)(=O)N/N=C/c2ccncc2)cc1	75 mg/kg
Cc1ccc(S(=O)(=O)N/N=C/c2ccncc2)cc1.Cl	100 mg/kg
CC(C)c1cc(C(C)C)c(S(=O)(=O)N/N=C/c2ccncc2)c(C(C)C)c1.Cl	200 mg/kg
CC(=O)Nc1ccc(S(=O)(=O)N/N=C/c2ccncc2)cc1.Cl	150 mg/kg

test system: P388; assay: Compound was evaluated for average change in body weight from onset to the termination of drug therapy in mice bearing P388 leukemic cells; format: functional, Mus musculus; in short: as §1

Compound	Weight change
Cc1cc(C)c(S(=O)(=O)N/N=C/c2ccc([N+](=O)[O-])cc2)c(C)c1.Cl	-3.5%
